Test system: not listed separately
Assay: Anti-prion activity against 22L prion protein in mouse N2a cells by Western blotting analysis
Type: cell-based

Work on `OC1(C#Cc2ccccc2)CCCCC1NCc1ccccc1` (racemic) yielded an IC50 of 8.25 µM.

Test system: N2a
Assay: Anti-prion activity against Scrapie prion protein in mouse N2a-FK cells assessed as residual activity at 10 uM after 48 hrs by immunoblotting analysis relative to control
Type: cell-based
Outline: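 FK-1-infected N2a cells were seeded overnight at 37 °C, then exposed to 10 µM compound for 48 h. Lysates were treated with 20 μg/mL proteinase K at 37 °C for 30 min, then 15% SDS-PAGE and western blot for PrP^Sc. PrP^Sc ratio is % of solvent-treated control (100%), Tukey-Kramer comparison, mean ± SD.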

In order of falling Activity:
1. O=C(N[C@H]1CCCC[C@@]1(O)CCc1ccccc1)c1ccccc1 (racemic)  126%
2. OC(C#Cc1ccccc1)CNCc1ccccc1 (centres undefined)  120%
3. O[C@@]1(C#Cc2ccccc2)CCCC[C@@H]1NCc1ccccn1 (racemic)  116%
4. O=S(=O)(N[C@H]1CCCC[C@@]1(O)CCc1ccccc1)c1ccccc1 (racemic)  112%
5. CC(C)(C)OC(=O)N1CC[C@@](O)(C#Cc2ccccc2)[C@@H](NCc2ccccc2)C1 (racemic)  108%
6. COC(=O)c1ccccc1C#C[C@]1(O)CCCC[C@@H]1NCc1ccccc1 (racemic)  103%
7. O[C@@]1(C#Cc2ccccc2)CCCC[C@@H]1NCc1ccco1 (racemic)  103%
8. O[C@@]1(C#Cc2ccccc2)CCCC[C@@H]1NCc1ccncc1 (racemic)  102%
9. O[C@@]1(C#Cc2ccccc2)CCCC[C@@H]1NCc1ccccc1  100%
10. C(#C[C@@]12CCCC[C@@H]1N2Cc1ccccc1)c1ccccc1 (mixture of isomers)  96.7%
11. O[C@@]1(C#Cc2ccccc2)CCCC[C@@H]1NCc1ccccc1Cl (racemic)  96.1%
12. O[C@@]1(C#Cc2ccc(F)cc2)CCCC[C@@H]1NCc1ccccc1 (racemic)  95.1%
13. Cc1cccc(C#C[C@]2(O)CCCC[C@@H]2NCc2ccccc2)c1  93.7%
14. N[C@H]1CCCC[C@@]1(O)CCc1ccccc1 (racemic)  88%
15. O[C@@]1(C#Cc2ccccc2)CCCC[C@@H]1N1CCc2ccccc2C1 (racemic)  86%
16. OC1(C#Cc2ccccc2)CCCCC1NCc1ccccc1 (racemic)  85.8%
17. O[C@@]1(C#Cc2ccccc2)CCOC[C@@H]1NCc1ccccc1 (racemic)  85.2%
18. Cc1cccc(CN[C@H]2CCCC[C@@]2(O)C#Cc2ccccc2)c1  84.8%
19. COC(=O)c1ccc(C#C[C@]2(O)CCCC[C@@H]2NCc2ccccc2)cc1 (racemic)  84.8%
20. COC(=O)c1cccc(C#C[C@]2(O)CCCC[C@@H]2NCc2ccccc2)c1 (racemic)  83.7%
21. COc1ccc(CN[C@H]2CCCC[C@@]2(O)C#Cc2ccccc2)cc1 (racemic)  83.3%
22. O[C@@]1(/C=C/c2ccccc2)CCCC[C@@H]1NCc1ccccc1  81.6%
23. O[C@@]1(C#Cc2ccccc2F)CCCC[C@@H]1NCc1ccccc1 (racemic)  80.7%
24. O[C@@]1(C#Cc2ccc(Cl)cc2)CCCC[C@@H]1NCc1ccccc1 (racemic)  77.5%
25. OC1(CN[C@H]2CCCC[C@@]2(O)C#Cc2ccccc2)CCCCC1 (racemic)  77.5%
26. CCOC(=O)CN(Cc1ccccc1)[C@H]1CCCC[C@@]1(O)C#Cc1ccccc1 (racemic)  76.1%
27. COc1ccc(C#C[C@]2(O)CCCC[C@@H]2NCc2ccccc2)cc1 (racemic)  75.7%
28. O[C@@]1(C#Cc2ccccc2)CCCCC[C@@H]1NCc1ccccc1 (racemic)  75.7%
29. Cc1ccc(CN[C@H]2CCCC[C@@]2(O)C#Cc2ccccc2)cc1 (racemic)  75.5%
30. Cc1ccc(C#C[C@]2(O)CCCC[C@@H]2NCC2CCCCC2)cc1 (racemic)  75.2%
31. O[C@@]1(C#Cc2cccc(F)c2)CCCC[C@@H]1NCc1ccccc1 (racemic)  74.5%
32. O[C@@]1(C#Cc2ccccc2)CCCC[C@@H]1NCc1ccccc1F (mixture of isomers)  68.6%
33. O=C1O[C@@]2(C#Cc3ccccc3)CCCC[C@@H]2N1Cc1ccccc1  68.4%
34. O[C@@]1(C#Cc2ccccc2)CCCC[C@@H]1N1CC[C@@H]2CCCC[C@H]2C1 (racemic)  66.7%
35. O[C@@]1(C#Cc2ccccc2)CCCC[C@@H]1NCc1cccnc1 (racemic)  63.4%
36. O[C@@]1(C#Cc2ccccc2)CCCC[C@@H]1NCc1cccc(F)c1 (racemic)  61.2%
37. O[C@@]1(C#Cc2ccccc2)CCCC[C@@H]1NCc1ccc(F)cc1 (racemic)  58.8%
38. O[C@@]1(C#Cc2ccccc2)CCCC[C@@H]1NCC1CCCC1 (racemic)  54.8%
39. O[C@@]1(C#Cc2ccc(F)cc2)CCCC[C@@H]1NCC1CCCCC1 (racemic)  35.5%
40. O[C@@]1(C#Cc2ccccc2)CCCC[C@@H]1NCC1CCCCC1 (racemic)  32.7%

Test system: not listed separately
Assay: Anti-prion activity against Scrapie prion protein in mouse N2a-FK cells after 48 hrs by immunoblotting analysis
Type: cell-based
Outline: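 N2a cells persistently infected with FK-1 prion strain, seeded overnight at 37 °C, then exposed to compound at 1, 5 and 10 µM for 48 h. Lysates digested with 20 μg/mL proteinase K at 37 °C for 30 min, run on 15% SDS-PAGE, and western blotted. PrP^Sc band intensity was plotted against concentration and fitted to a Boltzmann sigmoid for IC50. Mean ± SD from at least three experiments.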

In order of rising IC50:
1. O[C@@]1(C#Cc2ccccc2)CCCC[C@@H]1NCC1CCCCC1 (racemic)  4.7 µM
2. O[C@@]1(C#Cc2ccc(F)cc2)CCCC[C@@H]1NCC1CCCCC1 (racemic)  5.6 µM

Test system: not listed separately
Assay: Anti-prion activity against RML prion protein in mouse N2a cells by Western blotting analysis
Type: cell-based

With `OC1(C#Cc2ccccc2)CCCCC1NCc1ccccc1` (racemic) the IC50 was 3.21 µM.

— ChEMBL document CHEMBL4665866, “Generation, optimization and characterization of novel anti-prion compounds” (Bioorg Med Chem, 2020)
